Measured values collected from several papers.
Protocols differ between the studies behind these lines.
Target: Dual specificity protein kinase CLK1 (CLK1, Homo sapiens, UniProt P49759)

O=c1[nH]c2ccccc2n1C1CCN(Cc2ccc(-c3[nH]c4cc5ncnc5cc4nc3-c3ccccc3)cc2)CC1 — remaining signal (cell-free assay; 0.5 µM): 109%
COc1ncccc1-c1cnn2ccc(N3CCN(C(=O)OC(C)C)CC3)nc12 — remaining binding (binding, competition with immobilised ligand; 1 µM): 81%
C#Cc1n[nH]c2c(-c3cn([C@@H](C)c4ccccn4)c(=O)[nH]c3=O)cc(F)cc12 — inhibition (enzyme activity, inhibitor; 0.1 µM): 4.1%
Cn1cc(-c2cc(F)cc(N3CCn4c(cc5c4CCCC5)C3=O)c2CO)cc(Nc2ccc(N3CCN(C4COC4)CC3)cn2)c1=O — inhibition (enzyme activity, inhibitor; 0.1 µM): 11%
Cn1cncc1[C@@](O)(COc1ccc(C#N)cc1-c1ccc(OC(F)(F)F)cc1)c1ccc(C#N)cc1 — remaining binding (cell-free assay, competition with immobilised ligand; 1 µM): 100%
CC(C)(C)c1cc(C=C(C#N)C#N)cc(Br)c1O — remaining activity (enzyme activity, inhibitor; 0.5 µM): 112%
COc1cc(Nc2ncc(F)c(Nc3ccc4c(n3)NC(=O)C(C)(C)O4)n2)cc(OC)c1OC — inhibition (binding, competition with immobilised ligand; 10 µM): 92%
Cc1nn(C)cc1-c1nc2c(N3CCN(Cc4ccc(Cl)cc4)CC3)c(Cl)cnc2[nH]1 — remaining binding (binding, competition with immobilised ligand; 1 µM): 63%
Nc1ncc(-c2nc(N3CCOCC3)nc(N3CCOCC3)n2)c(C(F)F)n1 — remaining binding (binding, competition with immobilised ligand; 10 µM): 58%
